Assay results taken from ChEMBL document CHEMBL5247577, “Improved Selective Class I HDAC and Novel Selective HDAC3 Inhibitors: Beyond Hydroxamic Acids and Benzamides” (ACS Med Chem Lett, 2019).

Experiments:
[1] = Half life in Wistar rat plasma at 10 mg/kg, po or 2 mg/kg,iv by LC/MS/MS analysis; type: ADME, organism-based
Method in brief: (§1)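 Compound dosed as the tartrate salt. Oral doses were 20 mg/kg in mouse, 10 mg/kg in rat and 5 mg/kg in minipig.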

Histone deacetylase 1 = Histone deacetylase 1 (Homo sapiens, UniProt Q13547); experiment: Inhibition of human recombinant his tagged HDAC1 expressed in baculovirus expression system using FLUOR DE LYS-SIRT1 as fluorogenic substrate preincubated for 10 mins followed by substrate addition and measured after 1 hr by spectrophotometer based analysis
Histone deacetylase 1, sequence (Q13547 whole entry): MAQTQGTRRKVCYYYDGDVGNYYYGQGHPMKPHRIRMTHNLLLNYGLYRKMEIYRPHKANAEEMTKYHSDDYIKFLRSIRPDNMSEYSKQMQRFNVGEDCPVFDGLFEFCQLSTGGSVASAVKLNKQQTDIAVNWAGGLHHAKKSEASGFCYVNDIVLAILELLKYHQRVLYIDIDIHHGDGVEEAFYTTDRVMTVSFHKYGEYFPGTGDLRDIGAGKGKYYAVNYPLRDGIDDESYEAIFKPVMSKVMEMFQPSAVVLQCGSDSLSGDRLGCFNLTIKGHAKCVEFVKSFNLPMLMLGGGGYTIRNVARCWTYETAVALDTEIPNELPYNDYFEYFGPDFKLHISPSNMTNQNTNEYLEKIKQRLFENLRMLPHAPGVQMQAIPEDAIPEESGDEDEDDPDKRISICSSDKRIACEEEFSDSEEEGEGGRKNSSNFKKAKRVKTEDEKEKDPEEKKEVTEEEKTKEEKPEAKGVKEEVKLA

Histone deacetylase 3 = Histone deacetylase 3 (Homo sapiens, UniProt O15379); experiment: Inhibition of human HDAC3 expressed in baculovirus infected insect cells using FLUOR DE LYS-SIRT1 as fluorogenic substrate preincubated for 10 mins followed by substrate addition and measured after 1 hr by spectrophotometer based analysis
Histone deacetylase 3, sequence (O15379 whole entry): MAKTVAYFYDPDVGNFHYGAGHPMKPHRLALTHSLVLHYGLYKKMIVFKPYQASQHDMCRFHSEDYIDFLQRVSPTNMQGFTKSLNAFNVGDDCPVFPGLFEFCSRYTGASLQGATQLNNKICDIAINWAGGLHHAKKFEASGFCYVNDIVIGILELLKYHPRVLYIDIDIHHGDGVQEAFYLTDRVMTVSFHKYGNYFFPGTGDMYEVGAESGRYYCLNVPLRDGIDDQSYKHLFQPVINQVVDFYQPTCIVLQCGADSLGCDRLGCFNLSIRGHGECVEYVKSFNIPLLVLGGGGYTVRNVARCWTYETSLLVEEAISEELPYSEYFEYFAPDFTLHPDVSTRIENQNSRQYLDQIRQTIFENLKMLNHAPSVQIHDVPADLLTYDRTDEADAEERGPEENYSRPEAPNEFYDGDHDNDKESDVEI

[2] = target: T1, Protein deacetylase HDAC6 (Homo sapiens, UniProt Q9UBN7); experiment: Inhibition of human HDAC6
T1 sequence (Q9UBN7 whole entry): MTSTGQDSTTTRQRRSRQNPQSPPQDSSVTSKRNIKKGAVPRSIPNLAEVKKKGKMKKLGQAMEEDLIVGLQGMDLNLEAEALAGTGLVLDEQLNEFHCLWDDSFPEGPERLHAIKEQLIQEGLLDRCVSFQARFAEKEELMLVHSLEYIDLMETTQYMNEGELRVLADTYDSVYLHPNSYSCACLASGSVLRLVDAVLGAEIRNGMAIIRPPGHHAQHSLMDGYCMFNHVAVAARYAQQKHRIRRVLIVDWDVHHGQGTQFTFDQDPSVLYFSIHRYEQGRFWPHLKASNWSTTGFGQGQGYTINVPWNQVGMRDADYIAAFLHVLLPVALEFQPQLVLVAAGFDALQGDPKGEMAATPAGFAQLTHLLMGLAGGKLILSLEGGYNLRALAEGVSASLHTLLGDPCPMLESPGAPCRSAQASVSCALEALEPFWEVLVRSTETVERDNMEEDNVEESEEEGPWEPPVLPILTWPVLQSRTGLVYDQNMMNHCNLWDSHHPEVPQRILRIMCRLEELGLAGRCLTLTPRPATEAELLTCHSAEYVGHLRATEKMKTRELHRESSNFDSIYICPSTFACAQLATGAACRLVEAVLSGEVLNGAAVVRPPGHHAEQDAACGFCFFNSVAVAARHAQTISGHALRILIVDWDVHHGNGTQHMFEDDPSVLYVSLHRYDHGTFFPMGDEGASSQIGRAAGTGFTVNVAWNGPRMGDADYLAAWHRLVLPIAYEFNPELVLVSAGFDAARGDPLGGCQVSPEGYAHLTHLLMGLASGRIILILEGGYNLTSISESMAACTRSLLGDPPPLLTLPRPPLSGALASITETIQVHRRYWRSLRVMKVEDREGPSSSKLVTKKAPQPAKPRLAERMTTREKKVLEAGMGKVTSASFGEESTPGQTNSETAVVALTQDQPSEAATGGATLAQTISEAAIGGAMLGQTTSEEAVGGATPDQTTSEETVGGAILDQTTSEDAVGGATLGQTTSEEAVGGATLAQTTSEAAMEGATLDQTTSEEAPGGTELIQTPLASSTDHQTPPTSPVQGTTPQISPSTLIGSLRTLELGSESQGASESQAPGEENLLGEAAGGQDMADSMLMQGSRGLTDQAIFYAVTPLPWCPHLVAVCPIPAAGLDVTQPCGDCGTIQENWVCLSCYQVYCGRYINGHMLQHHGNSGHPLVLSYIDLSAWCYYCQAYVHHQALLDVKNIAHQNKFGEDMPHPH

[3] = Clearance in Gottigen pig plasma by LC/MS/MS analysis; type: ADME, Sus scrofa; method in brief: as §1
[4] = AUC in Wistar rat plasma at 5 to 20 mg/kg, po by LC/MS/MS analysis; type: ADME, organism-based; set-up: route po; conditions: dose 5-20 mg/kg
Method in brief: (§2)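 Compound given orally as its tartrate salt at 20 mg/kg in mouse, 10 mg/kg in rat and 5 mg/kg in minipig.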

Cytochrome P450 1A2 = target: T2, Cytochrome P450 1A2 (Homo sapiens, UniProt P05177); experiment: Inhibition of CYP1A2 (unknown origin); type: ADME
T2 sequence (P05177 whole entry): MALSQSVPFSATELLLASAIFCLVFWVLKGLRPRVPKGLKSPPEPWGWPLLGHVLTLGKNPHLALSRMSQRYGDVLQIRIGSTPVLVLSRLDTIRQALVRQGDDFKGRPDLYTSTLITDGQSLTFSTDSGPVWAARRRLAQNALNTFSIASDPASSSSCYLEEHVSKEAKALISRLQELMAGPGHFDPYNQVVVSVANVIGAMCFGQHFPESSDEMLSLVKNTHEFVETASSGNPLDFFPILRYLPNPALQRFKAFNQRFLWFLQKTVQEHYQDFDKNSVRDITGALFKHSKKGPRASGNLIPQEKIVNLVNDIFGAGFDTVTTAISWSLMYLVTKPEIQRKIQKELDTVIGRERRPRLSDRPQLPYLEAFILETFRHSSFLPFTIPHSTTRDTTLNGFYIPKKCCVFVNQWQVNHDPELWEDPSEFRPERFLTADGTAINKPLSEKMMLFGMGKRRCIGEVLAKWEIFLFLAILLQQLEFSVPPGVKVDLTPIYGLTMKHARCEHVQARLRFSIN

Cytochrome P450 3A4 = Cytochrome P450 3A4 (Homo sapiens, UniProt P08684); experiment: Inhibition of CYP3A4 (unknown origin); type: ADME
Cytochrome P450 3A4, sequence (P08684 whole entry): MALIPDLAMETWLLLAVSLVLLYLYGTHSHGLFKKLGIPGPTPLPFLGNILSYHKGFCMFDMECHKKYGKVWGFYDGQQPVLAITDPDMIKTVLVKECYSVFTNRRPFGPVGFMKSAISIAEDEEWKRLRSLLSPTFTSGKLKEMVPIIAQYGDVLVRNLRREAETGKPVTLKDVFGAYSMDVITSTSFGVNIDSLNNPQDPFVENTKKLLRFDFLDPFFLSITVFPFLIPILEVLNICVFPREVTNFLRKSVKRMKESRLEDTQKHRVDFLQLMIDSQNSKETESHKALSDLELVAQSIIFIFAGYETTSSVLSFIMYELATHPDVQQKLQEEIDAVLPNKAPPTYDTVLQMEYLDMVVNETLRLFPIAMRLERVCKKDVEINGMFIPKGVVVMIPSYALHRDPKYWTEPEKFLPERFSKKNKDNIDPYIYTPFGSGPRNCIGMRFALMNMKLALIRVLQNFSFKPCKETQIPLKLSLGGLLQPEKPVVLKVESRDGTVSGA

[5] = Oral bioavailability in Wistar rat at 10 mg/kg by LC/MS/MS analysis; type: ADME, organism-based; conditions: in vivo; method in brief: as §1
[6] = Unbound fraction in human plasma; type: ADME, cell-free
[7] = Volume of distribution at steady state in Gottigen pig by LC/MS/MS analysis; type: ADME, Sus scrofa; conditions: in vivo, read-out: Vdss; method in brief: as §1
[8] = AUC in NMRI mouse plasma at 5 to 20 mg/kg, po by LC/MS/MS analysis; type: ADME, organism-based; set-up: route po; conditions: in vivo, dose 5-20 mg/kg; method in brief: as §2

half-life [1]: 3.3 h | IC50 (Histone deacetylase 1): 0.0017 µM | IC50 (Histone deacetylase 3): 0.0011 µM | IC50 [2]: 0.177 µM | clearance [3]: 20 mL/min/kg | AUC [4]: 21.5 µM·h | IC50 (Cytochrome P450 1A2): > 20 µM | IC50 (Cytochrome P450 3A4): > 20 µM | bioavailability [5]: 100% | fraction unbound [6]: 0.018 | Vd [7]: 0.64 L/kg | AUC [8]: 9.3 µM·h
SMILES: CCC(=O)CCCCC[C@H](NC(=O)C1CN(C)C1)c1ncc(-c2cc3ccccc3nc2OC)o1
